Here are results for 14 compounds from PubChem BioAssay AID651577 (The Scripps Research Institute Molecular Screening Center, 2012).

Activity calls are given as the source filed them.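 How the source made its calls: active means IC50 at or below 10 µM; inactive means IC50 above 10 µM.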

This assay addresses HCV core protein (core106) dimerization. The assay is described as follows: HCV core106 dimer disruption potency, late-stage follow-up, biochemical, AlphaScreen luminescence, powder samples (AID 651577). The settings on record: AlphaScreen GST-/Flag-core106 dimerization. The essentials: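 Assay system: HCV core106 protein domain, GST-tagged and Flag-tagged forms / Amount: 150 nM GST-core106 plus 150 nM Flag-core106 / Signal: AlphaScreen bead-proximity luminescence / Replicates: triplicate wells per concentration / Incubation: 1 h protein preincubation, 1 h per bead addition / Probe or stimulus: Anti-Flag acceptor and glutathione donor beads, 20 µg/mL each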

Take `Cc1ccc(Cc2c(CCc3ccccc3)nc3nc(SC(Cc4ccccc4)C(=O)NCCN4CCOCC4)nn3c2C)cc1` (centres undefined): the IC50 is 9900 nM.
Regarding `Cc1ccc(Cc2c(C)nc3nc(SCC(=O)NCCN4CCN(Cc5ccc(F)cc5)CC4)nn3c2C)cc1`, the IC50 entry was “inactive”.
Under `Cc1ccc(Cc2c(C)nc3nc(SCC(=O)NCCN4CCCN(S(=O)(=O)c5ccccc5)CC4)nn3c2C)cc1` stands 1600 nM.
Under `Cc1ccc(Cc2c(C)nc3nc(SCC(=O)NCCN4CCCCC4)nn3c2C)cc1` stands “inactive”; under `Cc1ccc(Cc2c(C)nc3nc(SCC(=O)NCCN4CCCN(S(C)(=O)=O)CC4)nn3c2C)cc1`, 510 nM; under `Cc1ccc(Cc2c(C)nc3nc(SCC(=O)NCCN4CCN(S(=O)(=O)c5ccccc5)CC4)nn3c2C)cc1`, 10200 nM.
Under `Cc1ccc(Cc2c(C)nc3nc(SCC(=O)NCCN4CCOCC4)nn3c2C)cc1` stands 1000 nM; under `Cc1ccc(Cc2c(C)nc3nc(SCC(=O)NCCN4CCN(CCc5ccccc5)CC4)nn3c2C)cc1`, “inactive”; under `Cc1ccc(Cc2c(C)nc3nc(SCC(=O)NCCN4CCCN(S(=O)(=O)c5ccc(C)cc5)CC4)nn3c2C)cc1`, 2600 nM.
As to `Cc1ccc(Cc2c(C)nc3nc(SCC(=O)NCCN4CCNCC4)nn3c2C)cc1`, the IC50 was 8400 nM.
With `Cc1ccc(Cc2c(C)nc3nc(SCC(=O)NCCN4CCCCCC4)nn3c2C)cc1`, the IC50 is 1900 nM.
As to `Cc1ccc(Cc2c(C)nc3nc(SCC(=O)NCCN4CCN(Cc5ccc(Cl)cc5)CC4)nn3c2C)cc1`, the IC50 entry was “inactive”.
In the case of `Cc1ccc(Cc2c(C)nc3nc(SCC(=O)NCCN4CCN(C(=O)OC(C)(C)C)CC4)nn3c2C)cc1`, the IC50 entry is “inactive”.
The entry for `Cc1ccc(Cc2c(C)nc3nc(SCC(=O)NCCN4CCN(Cc5ccccc5)CC4)nn3c2C)cc1` is “inactive”.

By IC50 is commonly meant the point on the concentration scale where inhibition reaches its midpoint.
